Results: ChEMBL document CHEMBL3085643, “Synthesis and evaluation in monkey of [(18)F]4-fluoro-N-methyl-N-(4-(6-(methylamino)pyrimidin-4-yl)thiazol-2-yl)benzamide ([(18)F]FIMX): a promising radioligand for PET imaging of brain metabotropic glutamate receptor 1 (mGluR1)” (J Med Chem, 2013)

Experiments:
[1] = Biodistribution in iv dosed rhesus monkey cerebellum measured at 12 mins by PET analysis; type: ADME, organism-based, Macaca mulatta; conditions: in vivo, 0.2 h
Summary of the method: (§1)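 Baseline brain PET in rhesus monkey: radioligand given intravenously (4.6–6.58 mCi; specific activity 1.67–4.18 Ci/μmol at injection). Ketamine induction (10 mg/kg, i.m.), then 1.6% isoflurane in O₂; head held in a stereotaxic frame. Scan run 120 min in 33 frames (30 s–5 min). Regional uptake taken from regions of interest, cerebellar grey matter delineated by isocontour, expressed as SUV; decay-corrected.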

[2] = Octanol-sodium phosphate buffer distribution coefficient, log D of the compound at pH 7.4; type: physicochemical
Summary of the method: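 Measured LogD of the [18F]-labelled compound: distribution between n-octanol and 0.15 M sodium phosphate buffer, pH 7.4; n = 6.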

[3] = Metabolic stability in rhesus monkey whole blood assessed as compound remaining after 30 mins by radio-HPLC analysis; type: ADME, tissue-based, Macaca mulatta; conditions: read-out: Stability
Summary of the method: (§2)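 Radioligand incubated in rhesus monkey whole blood or plasma at room temperature for at least 30 min. Blood lysed with water for 30 s; samples deproteinized with MeCN and spun at 10,000 g. Supernatants analysed by radio-HPLC; precipitates counted to give extraction efficiency. Percent unchanged parent divided by radiochemical purity.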

Plasma [4] = experiment: Biodistribution in rhesus monkey plasma at 5.24 mCi, iv after 60 mins by radio-HPLC analysis; type: ADME, organism-based, Macaca mulatta; conditions: in vivo, 1 h
Summary of the method: (§3)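 Single rhesus monkey (7.0 kg) given the radioligand iv (5.24 mCi; 1.4 nmol/kg). Venous blood drawn at 10, 30, 60 and 120 min. Separated plasma analysed by radio-HPLC on a C18 radial-compression column, eluted at 2.0 mL/min with MeOH:H₂O:Et₃N (65:35:0.1). Parent and radiometabolites given as percent of plasma radioactivity; blood-component radioactivity expressed as SUV; decay-corrected.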

[5] = Biodistribution in iv dosed rhesus monkey cerebellum measured at 2 hrs by PET analysis; type: ADME, organism-based, Macaca mulatta; conditions: in vivo; summary of the method: as §1
Blood = experiment: Biodistribution in rhesus monkey whole blood at 5.24 mCi, iv up to 150 mins by radio-HPLC analysis; type: ADME, organism-based, Macaca mulatta; conditions: in vivo, 2 h, in the assay text read “120 mins” for “150 mins”
Summary of the method: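 Venous blood sampled after iv injection of radioligand (5.24 mCi; 1.4 nmol/kg) in one 7.0 kg rhesus monkey. Whole-blood radioactivity was gamma-counted, decay-corrected and expressed as SUV.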

[6] = Biodistribution in iv dosed rhesus monkey thalamus by PET analysis; type: ADME, organism-based, Macaca mulatta; conditions: in vivo; summary of the method: as §1
[7] = Biodistribution in iv dosed rhesus monkey putamen by PET analysis; type: ADME, organism-based, Macaca mulatta; conditions: in vivo; summary of the method: as §1
Brain [8] = experiment: Biodistribution in iv dosed rhesus monkey brain administered 30 mins prior to […]-challenge by PET analysis; type: ADME, organism-based, Macaca mulatta; conditions: in vivo, 0.5 h, in the assay text read “mGluR5 ligand” for “mGluR1 ligand”
Summary of the method: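 Third rhesus monkey (8.1 kg): the mGluR5-selective ligand MTEP (5 mg/kg) given i.v. 30 min after the i.v. [18F] radioligand. Anesthesia was ketamine then isoflurane, with the head in a stereotaxic frame. A 120-min microPET acquisition in 33 frames was run, and regional washout expressed as SUV.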

Plasma [9] = experiment: Biodistribution in rhesus monkey plasma assessed as radiometabolite [18F]-B level at 5.24 mCi, iv after 60 mins by radio-HPLC analysis; type: ADME, organism-based, Macaca mulatta; conditions: in vivo, 1 h; summary of the method: as §3
Brain [10] = experiment: Biodistribution in iv dosed rhesus monkey brain administered 5 mins post mGluR1 antagonist JNJ-16259685-challenge by PET analysis; type: organism-based, Macaca mulatta; conditions: in vivo
Summary of the method: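 Receptor preblock in the baseline monkey on a separate day: JNJ-16259685 (3 mg/kg) given i.v. 5 min before the i.v. [18F] radioligand (4.6–6.58 mCi). Under ketamine/isoflurane anesthesia in a stereotaxic frame, the brain was scanned with microPET for 120 min in 33 frames. Regional time–activity curves expressed as SUV.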

Plasma [11] = experiment: Biodistribution in rhesus monkey plasma assessed as radiometabolite [18F]-C level at 5.24 mCi, iv after 60 mins by radio-HPLC analysis; type: ADME, organism-based, Macaca mulatta; conditions: in vivo, 1 h; summary of the method: as §3
[12] = Biodistribution in iv dosed rhesus monkey anterior cingulate by PET analysis; type: ADME, organism-based, Macaca mulatta; conditions: in vivo
Summary of the method: (§4)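 Baseline scans in rhesus monkey given the [18F] radioligand i.v. (4.6–6.58 mCi; specific activity 1.67–4.18 Ci/μmol at injection). Ketamine 10 mg/kg i.m. induction, then 1.6% isoflurane/98.4% O2, with the head in a stereotaxic frame. microPET Focus 220 scanning for 120 min in 33 frames (30 s–5 min). Regional uptake, including isocontour-delineated cerebellar grey matter, expressed as SUV.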

[13] = Biodistribution in iv dosed rhesus monkey cerebellum measured at 90 mins by PET analysis; type: ADME, organism-based, Macaca mulatta; conditions: in vivo, 1.5 h; summary of the method: as §1
[14] = Biodistribution in iv dosed rhesus monkey skull by PET analysis; type: ADME, organism-based, Macaca mulatta; conditions: in vivo; summary of the method: as §1
Plasma [15] = experiment: Biodistribution in rhesus monkey plasma assessed as radiometabolite [18F]-A level at 5.24 mCi, iv after 60 mins by radio-HPLC analysis; type: ADME, organism-based, Macaca mulatta; conditions: in vivo, 1 h; summary of the method: as §3
[16] = Fraction unbound in human plasma by radio-HPLC analysis; type: ADME, cell-free
[17] = Fraction unbound in rhesus monkey plasma by radio-HPLC analysis; type: ADME, cell-free, Macaca mulatta
Plasma [18] = experiment: Biodistribution in rhesus monkey plasma at 5.24 mCi, iv after 2 hrs by radio-HPLC analysis; type: ADME, organism-based, Macaca mulatta; conditions: in vivo; summary of the method: as §3
Plasma [19] = experiment: Biodistribution in rhesus monkey plasma assessed as radiometabolite [18F]-D level at 5.24 mCi, iv after 60 mins by radio-HPLC analysis; type: ADME, organism-based, Macaca mulatta; conditions: in vivo, 1 h; summary of the method: as §3
Brain [20] = experiment: Biodistribution in iv dosed rhesus monkey brain measured up to 120 mins by PET analysis; type: ADME, organism-based, Macaca mulatta; conditions: in vivo, 2 h; summary of the method: as §4
[21] = Metabolic stability in rhesus monkey plasma assessed as compound remaining after 30 mins by radio-HPLC analysis; type: ADME, cell-free, Macaca mulatta; conditions: read-out: Stability; summary of the method: as §2
[22] = Biodistribution in iv dosed rhesus monkey frontal cortex by PET analysis; type: ADME, organism-based, Macaca mulatta; conditions: in vivo; summary of the method: as §1
Plasma [23] = experiment: Biodistribution in rhesus monkey plasma at 5.24 mCi, iv measured at 31 mins by radio-HPLC analysis; type: ADME, organism-based, Macaca mulatta; conditions: in vivo; summary of the method: as §3
Plasma [24] = experiment: Biodistribution in rhesus monkey plasma assessed as radiometabolite [18F]-E level at 5.24 mCi, iv after 60 mins by radio-HPLC analysis; type: ADME, organism-based, Macaca mulatta; conditions: in vivo, 1 h; summary of the method: as §3
Brain [25] = experiment: Biodistribution in iv dosed rhesus monkey brain administered 30 mins prior to mGluR1 antagonist JNJ-16259685-challenge by PET analysis; type: organism-based, Macaca mulatta; conditions: in vivo, 0.5 h
Summary of the method: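 Displacement challenge in a second rhesus monkey: JNJ-16259685 (3 mg/kg) given i.v. 30 min after the i.v. [18F] radioligand injection. Anesthesia was ketamine 10 mg/kg i.m. then 1.6% isoflurane. The brain was scanned with microPET for 120 min in 33 frames, and regional radioactivity expressed as SUV.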

Hippocampus = experiment: Biodistribution in iv dosed rhesus monkey hippocampus by PET analysis; type: ADME, organism-based, Macaca mulatta; conditions: in vivo; summary of the method: as §1

- SUV [1]: 5.3
- logD [2]: 2.52
- remaining at 0.5 h [3]: 98.1%
- Drug uptake (Plasma [4]): 26%
- SUV [5]: 2.8
- Drug uptake (Blood): Active
- SUV [6]: 2.9
- SUV [7]: 2.5
- Drug uptake (Brain [8]): Active
- Drug uptake (Plasma [9]): 23%
- Drug uptake (Brain [10]): Active
- Drug uptake (Plasma [11]): 10%
- SUV [12]: 2.4
- SUV [13]: 3.32
- Drug uptake [14]: Not Active
- Drug uptake (Plasma [15]): 19%
- fraction unbound [16]: 0.0114
- fraction unbound [17]: 0.0123
- Drug uptake (Plasma [18]): Active
- Drug uptake (Plasma [19]): 1%
- Drug uptake (Brain [20]): Active
- remaining at 0.5 h [21]: 98.9%
- SUV [22]: 2.7
- Drug uptake (Plasma [23]): 31%
- Drug uptake (Plasma [24]): 21%
- Drug uptake (Brain [25]): Active
- SUV (Hippocampus): 2.5
Structure (SMILES): CNc1cc(-c2csc(N(C)C(=O)c3ccc([18F])cc3)n2)ncn1
